In ChEMBL document CHEMBL1134636, “Structure-activity studies on nociceptin analogues: ORL1 receptor binding and biological activity of cyclic disulfide-containing analogues of nociceptin peptides” (J Med Chem, 2001):
Peptide text beside a SMILES is read from it.

Assays:
Nociceptin receptor [1] = target: T1, Nociceptin receptor (Homo sapiens, UniProt P41146); assay: Efficacy for human ORL1 receptor expressing HEK293 cells; format: functional, cell-based
Summary of the method: (§1)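 Membranes from HEK-293 cells expressing human ORL1 (10 μg) were incubated for 30 min at 24 °C with peptides (0.01 nM to 10 μM) in 20 mM HEPES pH 7.4 with 100 mM NaCl, 10 mM MgCl₂, 1 mM EDTA, 5 μM GDP and 400 pM [³⁵S]GTPγS. Binding was read with WGA-coated SPA beads.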

Nociceptin receptor [2] = target: T1, Nociceptin receptor; assay: Efficacy for human ORL1 receptor expressing HEK293 cell membrane; format: functional, cell-based; summary of the method: as §1
Nociceptin receptor [3] = target: T1, Nociceptin receptor; assay: Displacement of [3H]NC from human ORL1 receptor expressing HEK293 cell membrane; format: cell membranes

T1 sequence (P41146 whole entry): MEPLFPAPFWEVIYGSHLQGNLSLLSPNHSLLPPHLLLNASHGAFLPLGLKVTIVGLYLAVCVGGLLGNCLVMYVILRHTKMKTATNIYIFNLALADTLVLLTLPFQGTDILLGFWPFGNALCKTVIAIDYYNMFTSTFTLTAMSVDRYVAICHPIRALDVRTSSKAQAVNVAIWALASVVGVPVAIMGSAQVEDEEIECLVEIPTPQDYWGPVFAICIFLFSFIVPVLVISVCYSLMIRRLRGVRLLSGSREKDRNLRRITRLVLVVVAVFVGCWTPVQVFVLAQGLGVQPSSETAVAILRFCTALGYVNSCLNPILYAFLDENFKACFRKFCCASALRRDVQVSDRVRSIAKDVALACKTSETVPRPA

## C[C@@H](O)[C@H](NC(=O)[C@H](Cc1ccccc1)NC(=O)CNC(=O)CNC(=O)[C@@H](N)Cc1ccccc1)C(=O)NCC(=O)N[C@@H](CS)C(=O)N[C@@H](CCCN=C(N)N)C(=O)N[C@@H](CCCCN)C(=O)N[C@@H](CO)C(=O)N[C@@H](CS)C(=O)N[C@@H](CCCN=C(N)N)C(=O)N[C@@H](CCCCN)C(N)=O (H-FGGFTGCRKSCRK-NH2)
Nociceptin receptor [1]
  EC50: 26.3 nM
Nociceptin receptor [2]
  Emax: 99%
Nociceptin receptor [3]
  IC50: 8.7 nM
